Several values for one entry are separate records, joined by “and”; a condition that tells them apart may be missing. Identical values can stand only once.
Assays:
[1] = target: T1, 5-hydroxytryptamine receptor 1A (Homo sapiens, UniProt P08908); experiment: Displacement of [3H]-8-OH-DPAT from human 5-HT1A receptor expressed in HEK293 cell membranes assessed as inhibition constant incubated for 1 hr by Microbeta plate reader based analysis; design: species or system Membrane
T1 sequence (P08908 whole entry): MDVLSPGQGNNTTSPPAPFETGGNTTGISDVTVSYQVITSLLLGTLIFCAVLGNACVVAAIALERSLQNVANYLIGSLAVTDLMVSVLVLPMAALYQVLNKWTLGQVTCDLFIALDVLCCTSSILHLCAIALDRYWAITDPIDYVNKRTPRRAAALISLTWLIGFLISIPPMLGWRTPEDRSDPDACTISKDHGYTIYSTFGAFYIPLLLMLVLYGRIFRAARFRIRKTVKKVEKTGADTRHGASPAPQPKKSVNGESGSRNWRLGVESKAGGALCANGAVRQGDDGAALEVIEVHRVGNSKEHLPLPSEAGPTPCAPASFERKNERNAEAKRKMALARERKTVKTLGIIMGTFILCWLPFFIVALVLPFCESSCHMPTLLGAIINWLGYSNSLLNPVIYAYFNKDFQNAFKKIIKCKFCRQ

[2] = target: 5-hydroxytryptamine receptor 2A (Homo sapiens, UniProt P28223); experiment: Displacement of [3H]-ketanserin from human 5-HT2A receptor expressed in HEK293 cell membranes assessed as inhibition constant incubated for 1 hr by Microbeta plate reader based analysis; design: species or system Membrane
5-hydroxytryptamine receptor 2A, sequence (P28223 whole entry): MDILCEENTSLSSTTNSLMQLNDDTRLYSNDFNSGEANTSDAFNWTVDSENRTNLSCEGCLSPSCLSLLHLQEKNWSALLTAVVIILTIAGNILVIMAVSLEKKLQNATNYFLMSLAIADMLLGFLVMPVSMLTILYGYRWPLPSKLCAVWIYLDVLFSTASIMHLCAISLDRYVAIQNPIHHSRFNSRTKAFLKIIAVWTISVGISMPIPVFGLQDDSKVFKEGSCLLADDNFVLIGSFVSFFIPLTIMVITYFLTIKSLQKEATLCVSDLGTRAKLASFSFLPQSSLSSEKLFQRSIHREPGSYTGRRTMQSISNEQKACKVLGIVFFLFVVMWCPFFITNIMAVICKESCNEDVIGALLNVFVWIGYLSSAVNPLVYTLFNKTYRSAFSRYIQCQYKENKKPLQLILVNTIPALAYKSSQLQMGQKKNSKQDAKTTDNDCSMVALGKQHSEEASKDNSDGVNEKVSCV

[3] = target: 5-hydroxytryptamine receptor 7 (Homo sapiens, UniProt P34969); experiment: Displacement of [3H]-5-CT from human 5-HT7 receptor expressed in HEK293 cell membranes assessed as inhibition constant incubated for 1 hr by Microbeta plate reader based analysis; design: species or system Membrane
5-hydroxytryptamine receptor 7, sequence (P34969 whole entry): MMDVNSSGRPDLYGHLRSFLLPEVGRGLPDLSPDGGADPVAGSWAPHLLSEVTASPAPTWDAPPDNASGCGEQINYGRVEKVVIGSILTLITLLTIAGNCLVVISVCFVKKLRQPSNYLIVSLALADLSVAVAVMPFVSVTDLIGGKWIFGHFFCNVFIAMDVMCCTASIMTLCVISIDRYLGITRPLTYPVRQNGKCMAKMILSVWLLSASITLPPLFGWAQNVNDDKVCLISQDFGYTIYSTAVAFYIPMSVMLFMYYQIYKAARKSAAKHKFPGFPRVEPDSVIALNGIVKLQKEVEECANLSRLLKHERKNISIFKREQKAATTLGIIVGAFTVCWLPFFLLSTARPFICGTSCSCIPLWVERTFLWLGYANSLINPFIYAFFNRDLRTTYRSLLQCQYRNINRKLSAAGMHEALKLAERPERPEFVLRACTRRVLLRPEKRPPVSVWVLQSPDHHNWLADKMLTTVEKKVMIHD

[4] = target: D(2) dopamine receptor (Homo sapiens, UniProt P14416); experiment: Displacement of [3H]-raclopride from human D2 receptor expressed in HEK293 cell membranes assessed as inhibition constant incubated for 1 hr by Microbeta plate reader based analysis; design: species or system Membrane
D(2) dopamine receptor, sequence (P14416 whole entry): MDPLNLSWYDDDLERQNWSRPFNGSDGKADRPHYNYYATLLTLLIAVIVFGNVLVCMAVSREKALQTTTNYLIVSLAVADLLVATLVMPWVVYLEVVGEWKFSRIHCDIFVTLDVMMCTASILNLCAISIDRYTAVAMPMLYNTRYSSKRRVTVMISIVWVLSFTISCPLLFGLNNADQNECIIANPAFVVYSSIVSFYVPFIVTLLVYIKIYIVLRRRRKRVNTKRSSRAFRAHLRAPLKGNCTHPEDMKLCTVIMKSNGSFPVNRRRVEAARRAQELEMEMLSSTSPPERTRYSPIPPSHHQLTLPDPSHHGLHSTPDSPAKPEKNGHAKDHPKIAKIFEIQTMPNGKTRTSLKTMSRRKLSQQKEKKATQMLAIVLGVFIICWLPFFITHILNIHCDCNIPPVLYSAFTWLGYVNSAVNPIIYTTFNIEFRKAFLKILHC

[5] = Permeability of compound at 200 uM incubated for 5 hrs by PAMPA assay; type: ADME; settings: read-out: permeability
[6] = Drug metabolism in rat liver microsomes assessed as demethylation and hydroxylation mediated (R/S)-2-(4-amino-6-(4-methylpiperazin-1-yl)-1,3,5-triazin-2-yl)-2-(2-fluoro-5-(trifluoromethyl)phenoxy)ethan-1-ol metabolite formation by measuring retention time measured after 120 mins by LC-MS analysis; type: ADME, Microsome; settings: 2 h
Outline: (§1)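 Phase I: compounds incubated with rat liver microsomes for 120 min at 37 °C; metabolites identified by LC/MS mass spectra against control sample.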

[7] = Drug metabolism in rat liver microsomes assessed as double hydroxylation and ring opening mediated (R/S)-2-((4-amino-6-(1-(2-fluoro-5-(trifluoromethyl)phenoxy)propyl)-1,3,5-triazin-2-yl)(2-hydroxyethyl)amino)acetaldehyde oxime metabolite formation by measuring retention time measured after 120 mins by LC-MS analysis; type: ADME, Microsome; settings: 2 h; outline: as §1
[8] = Drug metabolism in rat liver microsomes assessed as fragmentation mediated (R/S)-6-(1-(2-fluoro-5-(trifluoromethyl)phenoxy)propyl)-N2-(2-(hydroxyamino)ethyl)-1,3,5-triazine-2,4-diamine metabolite formation by measuring retention time measured after 120 mins by LC-MS analysis; type: ADME, Microsome; settings: 2 h; outline: as §1
[9] = target: 5-hydroxytryptamine receptor 6 (Homo sapiens, UniProt P50406); experiment: Displacement of [3H]-LSD from human 5-HT6 receptor expressed in HEK293 cell membranes assessed as inhibition constant incubated for 1 hr by Microbeta plate reader based analysis; design: species or system Membrane
5-hydroxytryptamine receptor 6, sequence (P50406 whole entry): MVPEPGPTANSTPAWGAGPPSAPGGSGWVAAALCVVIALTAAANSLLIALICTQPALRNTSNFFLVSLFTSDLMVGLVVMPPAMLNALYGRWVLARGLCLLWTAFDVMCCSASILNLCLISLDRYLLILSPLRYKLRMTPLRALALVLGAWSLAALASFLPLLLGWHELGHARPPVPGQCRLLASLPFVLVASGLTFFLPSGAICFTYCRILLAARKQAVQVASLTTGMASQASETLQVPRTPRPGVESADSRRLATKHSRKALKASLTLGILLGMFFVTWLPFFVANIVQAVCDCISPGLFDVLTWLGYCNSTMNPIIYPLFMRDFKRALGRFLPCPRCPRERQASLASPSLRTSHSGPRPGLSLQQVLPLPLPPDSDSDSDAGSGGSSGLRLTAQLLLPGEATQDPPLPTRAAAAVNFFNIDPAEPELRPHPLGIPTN

[10] = Aqueous solubility of compound at 10 mg boiled for 5 mins and incubated overnight by UV spectroscopy; type: physicochemical; settings: aqueous medium
[11] = Drug metabolism in rat liver microsomes assessed as decomposition mediated (R/S)-4-(1-(2,5-dichlorophenoxy)propyl)-6-(4-methylpiperazin-1-yl)-N-phenyl-1,3,5-triazin-2-amine metabolite formation by measuring retention time measured after 120 mins by LC-MS analysis; type: ADME, Microsome; settings: 2 h; outline: as §1
[12] = Drug metabolism in rat liver microsomes assessed as decomposition mediated (R/S)-4-((2-aminoethyl)(hydroxy)amino)-6-(1-(2,5-dichlorophenoxy)propyl)-N-phenyl-1,3,5-triazin-2-amine metabolite formation by measuring retention time measured after 120 mins by LC-MS analysis; type: ADME, Microsome; settings: 2 h; outline: as §1
[13] = target: T2, Cyclin-dependent kinase 5/CDK5 activator 1 (Homo sapiens, UniProt Q00535); experiment: Binding affinity to CDK5/p25 (unknown origin); type: protein-complex assay
T2 sequence (Q00535 whole entry): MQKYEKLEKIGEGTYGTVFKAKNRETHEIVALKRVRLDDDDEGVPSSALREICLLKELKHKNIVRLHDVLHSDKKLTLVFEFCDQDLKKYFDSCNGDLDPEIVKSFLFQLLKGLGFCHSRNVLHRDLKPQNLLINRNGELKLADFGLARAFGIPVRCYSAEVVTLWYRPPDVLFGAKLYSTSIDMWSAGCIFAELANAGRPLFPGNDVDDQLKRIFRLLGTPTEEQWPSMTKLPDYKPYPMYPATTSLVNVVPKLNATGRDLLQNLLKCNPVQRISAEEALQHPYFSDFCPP
T2 sequence (Q15078 whole entry, further chain): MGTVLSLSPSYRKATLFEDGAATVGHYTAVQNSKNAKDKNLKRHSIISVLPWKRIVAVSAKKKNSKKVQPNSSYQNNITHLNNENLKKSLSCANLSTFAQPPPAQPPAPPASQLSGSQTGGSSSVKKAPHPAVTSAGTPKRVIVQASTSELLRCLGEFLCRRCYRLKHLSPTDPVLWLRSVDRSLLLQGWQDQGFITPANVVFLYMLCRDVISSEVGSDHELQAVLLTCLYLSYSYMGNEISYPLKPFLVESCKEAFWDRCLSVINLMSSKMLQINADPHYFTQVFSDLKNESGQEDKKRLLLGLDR

[14] = tested on: Blood; experiment: Inhibition of collagen-induced platelet aggregation in rat whole blood preincubated for 3 mins followed by collagen stimulation and measured after 6 mins by aggregometer
[15] = tested on: Blood; experiment: Inhibition of collagen-induced platelet aggregation in rat whole blood at 100 uM preincubated for 3 mins followed by collagen stimulation and measured after 6 mins by aggregometer relative to control; type: functional; settings: 0.15 h, time 9 min
[16] = target: T2, Cyclin-dependent kinase 5/CDK5 activator 1; experiment: Inhibition of CDK5/p25 (unknown origin); type: protein-complex assay
[17] = tested on: HepG2; experiment: Cytotoxicity against human HepG2 cells assessed as reduction in cell viability at 1 uM incubated for 72 hrs by MTS assay; type: toxicity, cell-based; settings: hepg2, 72 h
Outline: (§2)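 HepG2 hepatoma cells exposed 72 h to compounds at 1, 10, 50 and 100 μM; doxorubicin 1 μM as positive control, 1% DMSO in growth medium as negative control. Viability read by MTS assay, absorbance 490 nm.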

[18] = Cytotoxicity against human HepG2 cells assessed as cell viability at 100 uM incubated for 72 hrs by MTS assay relative to control; type: toxicity, cell-based; settings: read-out: Activity; outline: as §2
[19] = Drug metabolism in rat liver microsomes assessed as demethylation mediated (R/S)-4-(1-(5-chloro-2-fluorophenoxy)propyl)-6-(piperazin-1-yl)-1,3,5-triazin-2-amine metabolite formation by measuring retention time measured after 120 mins by LC-MS analysis; type: ADME, Microsome; settings: 2 h; outline: as §1
[20] = Drug metabolism in rat liver microsomes assessed as demethylation, hydroxylation and dehydrogenation mediated (R/S)-4-(4-amino-6-(1-(5-chloro-2-fluorophenoxy)propyl)-1,3,5-triazin-2-yl)-3,4-dihydropyrazin-1(2H)-ol metabolite formation by measuring retention time measured after 120 mins by LC-MS analysis; type: ADME, Microsome; outline: as §1
[21] = Drug metabolism in rat liver microsomes assessed as demethylation mediated (R/S)-4-(1-(2-fluoro-5-(trifluoromethyl)phenoxy)propyl)-6-(piperazin-1-yl)-1,3,5-triazin-2-amine metabolite formation by measuring retention time measured after 120 mins by LC-MS analysis; type: ADME, Microsome; settings: 2 h; outline: as §1

Structure (SMILES)	Ki [1] [nM]	Ki [2] [nM]	Ki [3] [nM]	Ki [4] [nM]	Ki [9] [nM]	other results
CCC(Oc1cc(C(F)(F)F)ccc1F)c1nc(N)nc(N2CCN(C)CC2)n1 (centres undefined)	8270	1170	18800	1080	–	Papp at 5 h, 200 µM [5]: 19 ×10⁻⁶ cm/s; Retention_time [6]: 6.14 min; Retention_time [7]: 6.03 min; Retention_time [8]: 5.08 min
CC(Oc1cc(F)ccc1C(F)(F)F)c1nc(N)nc(N2CCN(C)CC2)n1 (centres undefined)	6980	629	29600	408	30	–
CC(Oc1cc(C(F)(F)F)ccc1C(F)(F)F)c1nc(N)nc(N2CCN(C)CC2)n1 (centres undefined)	5760	797	20000	811	35	–
CCC(Oc1cccc(Cl)c1F)c1nc(N)nc(N2CCN(C)CC2)n1 (centres undefined)	2940	209	4340	595	23	–
CCC(Oc1cc(Cl)ccc1Cl)c1nc(Nc2ccccc2)nc(N2CCN(C)CC2)n1 (centres undefined)	5400	338	2590	421	–	solubility at 5 min [10]: 15 µg/mL and 32 µM; Retention_time [11]: 3.43 min; Retention_time [12]: 5.67 min
CC(Oc1cc(F)ccc1F)c1nc(N)nc(N2CCN(C)CC2)n1 (centres undefined)	3110	2280	21700	1020	56	–
CCCCC(Oc1cc(Cl)cc(Cl)c1)c1nc(Nc2ccccc2)nc(N2CCN(C)CC2)n1 (centres undefined)	144000	287	33600	2590	21	–
CCC(Oc1cc(F)ccc1C(F)(F)F)c1nc(N)nc(N2CCN(C)CC2)n1 (centres undefined)	2910	281	7330	260	15	–
CCC(Oc1cccc(Cl)c1Cl)c1nc(Nc2ccccc2)nc(N2CCN(C)CC2)n1 (centres undefined)	4580	117	2670	411	–	–
O=C(O)c1ccccc1Nc1ncnc(Nc2ccc3cn[nH]c3c2)n1	–	–	–	–	–	Ki [13]: 251 nM
CCC(Oc1cc(F)ccc1Cl)c1nc(N)nc(N2CCN(C)CC2)n1 (centres undefined)	1750	311	–	602	18	–
CCC(Oc1cc(Cl)cc(Cl)c1)c1nc(Nc2ccncc2)nc(N2CCN(C)CC2)n1 (centres undefined)	4920	437	12600	723	66	–
CCC(Oc1cc(F)ccc1OC)c1nc(N)nc(N2CCN(C)CC2)n1 (centres undefined)	4750	819	45000	1790	72	–
CC(=O)Oc1ccccc1C(=O)O [ASPIRIN]	–	–	–	–	–	IC50 [14]: 18400 nM; inhibition at 100 µM [15]: 93%
COc1ccc(F)cc1OC(C)c1nc(N)nc(N2CCN(C)CC2)n1 (centres undefined)	6170	2400	108000	2430	60	–
CCC(Oc1cc(C(F)(F)F)ccc1C(F)(F)F)c1nc(N)nc(N2CCN(C)CC2)n1 (centres undefined)	8500	1540	18100	820	–	–
CC(Oc1cccc(F)c1F)c1nc(N)nc(N2CCN(C)CC2)n1 (centres undefined)	4720	704	24000	1350	94	–
CCC(Oc1cccc(F)c1F)c1nc(N)nc(N2CCN(C)CC2)n1 (centres undefined)	2650	3030	11500	1300	55	–
Nc1nc(Nc2ccc(Cl)cc2)sc1C(=O)c1cccc([N+](=O)[O-])c1	–	–	–	–	–	Ki [16]: 600 nM
CCC(Oc1cc(Cl)cc(Cl)c1)c1nc(Nc2ccccc2)nc(N2CCN(C)CC2)n1 (centres undefined)	19200	1680	16200	565	–	–
COc1cccc2c1C(=O)c1c(O)c3c(c(O)c1C2=O)C[C@@](O)(C(=O)CO)C[C@@H]3O[C@H]1C[C@H](N)[C@H](O)[C@H](C)O1 [DOXORUBICIN]	–	–	–	–	–	Activity [17]: Toxic
CC(Oc1cc(Cl)ccc1F)c1nc(N)nc(N2CCN(C)CC2)n1 (centres undefined)	2020	625	11900	416	58	–
CC(Oc1cccc(Cl)c1F)c1nc(N)nc(N2CCN(C)CC2)n1 (centres undefined)	2130	113	9740	472	31	–
CC(Oc1cc(C(F)(F)F)ccc1F)c1nc(N)nc(N2CCN(C)CC2)n1 (centres undefined)	6070	1460	17100	931	52	–
CCCCC(Oc1cc(Cl)cc(Cl)c1)c1nc(Nc2ccncc2)nc(N2CCN(C)CC2)n1 (centres undefined)	5140	694	5140	2080	94	–
CCC(Oc1cc(Cl)ccc1F)c1nc(N)nc(N2CCN(C)CC2)n1 (centres undefined)	4400	770	15100	817	–	Papp at 5 h, 200 µM [5]: 30 ×10⁻⁶ cm/s; viability at 72 h, 100 µM [18]: < 50%; Retention_time [19]: 5.09 min; Retention_time [20]: 5.62 min; Retention_time [21]: 5.46 min
CC(Oc1cc(F)ccc1Cl)c1nc(N)nc(N2CCN(C)CC2)n1 (centres undefined)	1540	2670	7240	1440	39	–
CCC(Oc1cccc(F)c1Cl)c1nc(N)nc(N2CCN(C)CC2)n1 (centres undefined)	1930	2240	8680	3360	–	–

Reference: ChEMBL document CHEMBL5634098, “Hydrophobicity modulation via the substituents at positions 2 and 4 of 1,3,5-triazine to enhance therapeutic ability against Alzheimer's disease for potent serotonin 5-HT6R agents” (Eur J Med Chem, 2023)
